Laboratory results taken from PMC10150327 (NAR Cancer, 2023).

Legend:
RAD52–ssDNA interaction = target: T1, RAD52–ssDNA interaction (Homo sapiens, UniProt P43351); conditions: cited from earlier work
T1 sequence (P43351 1-418): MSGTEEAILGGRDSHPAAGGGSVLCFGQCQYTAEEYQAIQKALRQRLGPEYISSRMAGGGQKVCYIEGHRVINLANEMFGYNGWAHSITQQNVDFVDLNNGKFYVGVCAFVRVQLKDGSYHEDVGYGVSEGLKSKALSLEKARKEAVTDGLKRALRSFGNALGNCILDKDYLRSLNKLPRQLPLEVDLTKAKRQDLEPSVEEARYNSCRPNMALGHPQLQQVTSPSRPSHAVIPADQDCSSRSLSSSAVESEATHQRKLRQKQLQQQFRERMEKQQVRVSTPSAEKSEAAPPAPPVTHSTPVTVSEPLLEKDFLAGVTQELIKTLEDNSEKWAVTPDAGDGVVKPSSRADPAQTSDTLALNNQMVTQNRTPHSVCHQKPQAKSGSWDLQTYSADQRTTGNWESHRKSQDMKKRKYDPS

[1] = tested on: association of RAD52 with parental ssDNA; assay: In situ proximity ligation assay; assay type: cell-based; conditions: after HU treatment
Procedure, shortened: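 Parental DNA was labelled with 50 μM IdU for 20 h, then 2 h in fresh DMEM before treatment. Cells were Triton-permeabilised (0.5%, 10 min, 4°C), fixed in 3% formaldehyde/2% sucrose and blocked in 3% BSA. Probes: rabbit anti-RAD52 (1:150) plus mouse anti-IdU (1:10), then PLA probes, each 1 h at 37°C. Ligation and rolling-circle amplification used a TRITC oligo. Single-antibody controls were included; spots per cell given as mean ± SE.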

BRCA2-depleted cells = conditions: cited from earlier work
MRC5 SV40 cells = assay: Native IdU assay, nascent ssDNA; assay type: cell-based, human; conditions: 2 mM HU, short treatment
MRC5SV40 fibroblasts = assay: Neutral comet assay, HU-induced DSBs; assay type: cell-based, human; conditions: HU 24 h, inhibitor 30 min before HU
RPA–ssDNA interaction = RPA–ssDNA interaction (Homo sapiens, UniProt P27694); conditions: cited from earlier work
[2] = tested on: complemented cell line (HA); conditions: cited from earlier work
EUFA423F = conditions: cited from earlier work
mass photometry = target: the molecule itself; assay: mass photometry

Chain of RPA–ssDNA interaction (P27694 whole entry): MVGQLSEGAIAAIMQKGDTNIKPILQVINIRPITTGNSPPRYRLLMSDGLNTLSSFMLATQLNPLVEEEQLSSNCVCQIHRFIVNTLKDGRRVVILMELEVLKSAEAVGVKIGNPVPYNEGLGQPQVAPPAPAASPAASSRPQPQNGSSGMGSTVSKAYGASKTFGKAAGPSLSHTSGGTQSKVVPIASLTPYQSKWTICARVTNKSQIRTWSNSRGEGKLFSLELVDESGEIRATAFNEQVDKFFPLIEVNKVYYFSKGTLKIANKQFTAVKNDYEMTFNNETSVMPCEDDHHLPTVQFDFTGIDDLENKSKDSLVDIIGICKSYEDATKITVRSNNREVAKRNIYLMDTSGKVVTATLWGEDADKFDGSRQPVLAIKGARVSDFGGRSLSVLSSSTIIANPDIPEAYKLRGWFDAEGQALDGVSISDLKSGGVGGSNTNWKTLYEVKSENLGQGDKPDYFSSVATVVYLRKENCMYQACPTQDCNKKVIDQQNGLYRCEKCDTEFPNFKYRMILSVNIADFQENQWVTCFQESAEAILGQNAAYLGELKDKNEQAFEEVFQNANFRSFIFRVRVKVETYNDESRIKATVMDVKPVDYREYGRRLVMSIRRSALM
Chain of RPA–ssDNA interaction (P15927 whole entry partner): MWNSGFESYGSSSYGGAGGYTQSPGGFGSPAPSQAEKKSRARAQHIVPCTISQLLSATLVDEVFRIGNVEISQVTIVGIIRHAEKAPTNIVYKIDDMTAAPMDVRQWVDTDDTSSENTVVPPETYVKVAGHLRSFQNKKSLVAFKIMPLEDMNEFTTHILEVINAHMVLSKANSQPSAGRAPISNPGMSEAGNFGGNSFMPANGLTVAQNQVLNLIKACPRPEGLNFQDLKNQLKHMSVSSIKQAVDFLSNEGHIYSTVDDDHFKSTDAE
Chain of RPA–ssDNA interaction (P35244 whole entry partner): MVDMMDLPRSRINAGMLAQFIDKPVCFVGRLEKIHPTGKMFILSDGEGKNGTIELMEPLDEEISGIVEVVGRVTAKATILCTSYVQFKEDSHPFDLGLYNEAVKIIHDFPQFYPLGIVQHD

Oc1cc(O)c2c(c1)O[C@H](c1cc(O)c(O)c(O)c1)[C@H](O)C2 [EGC, epigallocatechin]
Competition with ssDNA binding to RAD52 (RAD52–ssDNA interaction): competed with ssDNA binding to RAD52 | Specificity for RAD52 (RAD52–ssDNA interaction): highly specific to RAD52 | Association of RAD52 with parental ssDNA (PLA spots per cell) [1]: supressed | Toxicity to BRCA2-depleted cells (BRCA2-depleted cells): selectively toxic | Exposure of nascent ssDNA (native anti-IdU IF) (MRC5 SV40 cells): significantly increased the level of ssDNA | DSBs formation (tail moment) in HU-treated cells (MRC5SV40 fibroblasts): significantly reduced

O=C(O[C@@H]1Cc2c(O)cc(O)cc2O[C@@H]1c1cc(O)c(O)c(O)c1)c1cc(O)c(O)c(O)c1 [EGCG, epigallocatechin gallate]
Effect on ssDNA binding to RPA (RPA–ssDNA interaction): also inhibited the RPA–ssDNA interaction

CO[C@@]12[C@H](COC(N)=O)C3=C(C(=O)C(C)=C(N)C3=O)N1C[C@@H]1N[C@@H]12 [mitomycin C]
Sensitivity of complemented cell line (HA) [2]: resistant

C[C@]1(c2nc3c(C(N)=O)cccc3[nH]2)CCCN1 [veliparib]
Sensitivity of complemented cell line (HA) [2]: resistant | Sensitivity of EUFA423F cells (EUFA423F): sensitive

B1: 6xHis-tagged human RAD52 (wild type) (natural protein)
chain: MSGTEEAILGGRDSHPAAGGGSVLCFGQCQYTAEEYQAIQKALRQRLGPEYISSRMAGGGQKVCYIEGHRVINLANEMFGYNGWAHSITQQNVDFVDLNNGKFYVGVCAFVRVQLKDGSYHEDVGYGVSEGLKSKALSLEKARKEAVTDGLKRALRSFGNALGNCILDKDYLRSLNKLPRQLPLEVDLTKAKRQDLEPSVEEARYNSCRPNMALGHPQLQQVTSPSRPSHAVIPADQDCSSRSLSSSAVESEATHQRKLRQKQLQQQFRERMEKQQVRVSTPSAEKSEAAPPAPPVTHSTPVTVSEPLLEKDFLAGVTQELIKTLEDNSEKWAVTPDAGDGVVKPSSRADPAQTSDTLALNNQMVTQNRTPHSVCHQKPQAKSGSWDLQTYSADQRTTGNWESHRKSQDMKKRKYDPS
stoichiometry N (mass photometry): 10
